Measurements reported in ChEMBL document CHEMBL3272313, “3-Hydroxy-17-aralkylmorphinans as potential opiate receptor-site-directed alkylating agents” (J Med Chem, 1977).
The source made the active and inactive calls. The calls are words filed in the database; no cut-off is given here.

Experiments:
[1] = test system: Mus musculus; assay: Inhibition of morphine sulfate-induced analgesic activity in Swiss-Webster mouse at 80 mg/kg, sc after 1 hr; format: functional, organism-based; parameters: dose 80 mg/kg
Method in brief: (§1)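 Male Swiss-Webster mice, 20–25 g. Challenge was 10 mg/kg morphine sulfate in 8–10 mice, read by the modified D'Amour–Smith test. Where block was seen, morphine ED50 (95% limits) was found by Litchfield–Wilcoxon.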

[2] = test system: Mus musculus; assay: Analgesic activity in sc dosed Swiss-Webster mouse after 30 mins; format: functional; details: 0.5 h
[3] = test system: Mus musculus; assay: Analgesic activity in Swiss-Webster mouse assessed as time required for sustainance of activity at 80 mg/kg, sc; format: functional; details: route subcutaneous
[4] = test system: Mus musculus; assay: Analgesic activity in sc dosed Swiss-Webster mouse time of peak effect; format: functional
[5] = test system: Mus musculus; assay: Inhibition of morphine sulfate-induced analgesic activity in Swiss-Webster mouse at 100 mg/kg, sc after 2 hrs; format: functional, organism-based; parameters: dose 100 mg/kg; method in brief: as §1
[6] = test system: Mus musculus; assay: Analgesic activity in Swiss-Webster mouse assessed as time required for sustainance of activity at 100 mg/kg, sc; format: functional; details: route subcutaneous
[7] = test system: Mus musculus; assay: Inhibition of morphine sulfate-induced analgesic activity in Swiss-Webster mouse at 100 mg/kg, sc after 1 hr; format: functional, organism-based; parameters: dose 100 mg/kg; method in brief: as §1
[8] = test system: Mus musculus; assay: Analgesic activity in Swiss-Webster mouse assessed as time required for sustainance of activity at 20 mg/kg, sc; format: functional; details: route subcutaneous
[9] = test system: Mus musculus; assay: Analgesic activity in Swiss-Webster mouse assessed as time required for sustainance of activity at 15 mg/kg, sc; format: functional; details: route subcutaneous
[10] = species: Mus musculus; assay: Narcotic agonist activity in morphine-dependent mouse assessed as suppression of abstinence; format: functional, organism-based
Method in brief: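 Single-dose suppression test in morphine-dependent mice after withdrawal (method of Takemori et al.); compound given sc.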

[11] = test system: Mus musculus; assay: Inhibition of morphine sulfate-induced analgesic activity in Swiss-Webster mouse at 100 mg/kg, sc after 3 hrs; format: functional, organism-based; parameters: dose 100 mg/kg; method in brief: as §1
[12] = test system: Mus musculus; assay: Inhibition of morphine sulfate-induced analgesic activity in Swiss-Webster mouse at 2.6 mg/kg, sc after 2.5 hrs; format: functional, organism-based; parameters: dose 2.6 mg/kg; method in brief: as §1
[13] = test system: Mus musculus; assay: Ratio of morphine ED50 to compound ED50 for sc dosed Swiss-Webster mouse; format: functional
[14] = test system: Mus musculus; assay: Analgesic activity in Swiss-Webster mouse assessed as time required for sustainance of activity at 2.6 mg/kg, sc; format: functional; details: route subcutaneous
[15] = test system: Mus musculus; assay: Analgesic activity in Swiss-Webster mouse assessed as time required for sustainance of activity at 5.3 mg/kg, sc; format: functional; details: route subcutaneous
[16] = test system: Mus musculus; assay: Inhibition of morphine sulfate-induced analgesic activity in Swiss-Webster mouse at 5.3 mg/kg, sc after 3 hrs; format: functional, organism-based; parameters: dose 5.3 mg/kg; method in brief: as §1
[17] = test system: Mus musculus; assay: Analgesic activity in Swiss-Webster mouse assessed as time required for sustainance of activity at 0.81 mg/kg, sc; format: functional; details: route subcutaneous
[18] = test system: Mus musculus; assay: Inhibition of morphine sulfate-induced analgesic activity in Swiss-Webster mouse at 0.81 mg/kg, sc after 2.5 hrs; format: functional, organism-based; parameters: dose 0.81 mg/kg; method in brief: as §1

Row | Structure (SMILES) | ED50 [2] [mg/kg] | Time [4] [min] | Time [6] [h] | also measured
1 | O=C1C=CC(=O)N1c1ccccc1CCN1CC[C@]23CCCC[C@H]2[C@H]1Cc1ccc(O)cc13 | > 100 | – | – | inhibition [1]: Active; Time [3]: 1 h
2 | CN1CC[C@]23c4c5ccc(O)c4O[C@H]2[C@@H](O)C=C[C@H]3[C@H]1C5.CN1CC[C@]23c4c5ccc(O)c4O[C@H]2[C@@H](O)C=C[C@H]3[C@H]1C5.O=S(=O)(O)O | 4.9 | 30 | – | –
3 | CC(=O)Oc1ccc2c(c1)[C@@]13CCCC[C@H]1[C@@H](C2)N(CCCc1cccc(N2C(=O)C=CC2=O)c1)CC3 | > 100 | – | 2 | inhibition [5]: Active
4 | CCOC(=O)CCC(=O)Nc1ccccc1CCN1CC[C@]23CCCC[C@H]2[C@H]1Cc1ccc(O)cc13 | > 100 | – | 1 | inhibition [7]: Active
5 | CC(=O)Oc1ccc2c(c1)[C@@]13CCCC[C@H]1[C@@H](C2)N(CCc1ccccc1N1C(=O)C=CC1=O)CC3 | 11.7 | 30 | – | Time [8]: 2 h
6 | CCOC(=O)/C=C\C(=O)Nc1cccc(CCN2CC[C@]34CCCC[C@H]3[C@H]2Cc2ccc(O)cc24)c1 | 2.3 | 60 | – | Time [9]: 3 h; inhibition [10]: Active
7 | O=C(CBr)Nc1ccc(CCCN2CC[C@]34CCCC[C@H]3[C@H]2Cc2ccc(O)cc24)cc1 | > 100 | – | 1 | inhibition [7]: Active
8 | CC(=O)Oc1ccc2c(c1)[C@@]13CCCC[C@H]1[C@@H](C2)N(CCCc1ccccc1N1C(=O)C=CC1=O)CC3 | 48.4 | 30 | 3 | inhibition [11]: Active
9 | CCOC(=O)/C=C/C(=O)Nc1ccc(CCN2CC[C@]34CCCC[C@H]3[C@H]2Cc2ccc(O)cc24)cc1 | 1.2 | 60 | – | inhibition [12]: Active; Ratio ED50 [13]: 4; Time [14]: 2.5 h
10 | CCOC(=O)/C=C/C(=O)Nc1ccc(CCCN2CC[C@]34CCCC[C@H]3[C@H]2Cc2ccc(O)cc24)cc1 | 28.4 | 30 | 2 | inhibition [5]: Active
11 | O=C1C=CC(=O)N1c1cccc(CCN2CC[C@]34CCCC[C@H]3[C@H]2Cc2ccc(O)cc24)c1 | 11.4 | 30 | – | inhibition [10]: Active; Time [8]: 2 h
12 | O=C(CBr)Nc1cccc(CCN2CC[C@]34CCCC[C@H]3[C@H]2Cc2ccc(O)cc24)c1 | 0.58 | 30 | – | Time [15]: 3 h; inhibition [16]: Active
13 | O=C(CBr)Nc1ccc(CCN2CC[C@]34CCCC[C@H]3[C@H]2Cc2ccc(O)cc24)cc1 | 0.13 | 30 | – | Time [17]: 2.5 h; Ratio ED50 [13]: 4; inhibition [18]: Active
14 | CCOC(=O)/C=C/C(=O)Nc1cccc(CCN2CC[C@]34CCCC[C@H]3[C@H]2Cc2ccc(O)cc24)c1 | 5.6 | 60 | – | inhibition [10]: Active; Time [8]: 3 h
15 | Br.CC1C2Cc3ccc(O)cc3C1(C)CCN2CCc1ccccc1 (stereo not drawn) [PHENAZOCINE HYDROBROMIDE] | 0.53 | 30 | – | –
